The source of these data is ChEMBL document CHEMBL2434890, “Design, synthesis and structure-activity relationship of novel quinoxaline derivatives as cancer chemopreventive agent by inhibition of tyrosine kinase receptor” (Eur J Med Chem, 2013).

Assay type in all cases: cell-based
Data set [1] concerns Raji. The data set can be described thus: Inhibition of TPA-induced EBV early antigen activation infected in human Raji cells assessed as antigen activity at 1000 mol ratio/TPA after 48 hrs by immunofluorescence method relative to control. Conditions: human gammaherpesvirus 4; call rule not given here. Details: scale not given: the % may be the effect or the level left.
Data set [2] relates to Raji. The data set can be described thus: Inhibition of TPA-induced EBV early antigen activation infected in human Raji cells assessed as antigen activity at 100 mol ratio/TPA after 48 hrs by immunofluorescence method relative to control. Set-up: scale not given: the % may be the effect or the level left. To be noted: human gammaherpesvirus 4.
The nature of data set [3]: Cytotoxicity against human Raji cells assessed as cell viability at 1000 mol ratio/TPA after 48 hrs by trypan blue staining method. Conditions: read-out: Activity. A digest of the protocol:
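Raji cells were treated as in the EBV-EA assay: 48 h at 37 °C with 4 mM n-butyric acid, […] and compound in DMSO (ca. 0.7%), dosed by mol ratio to TPA. Viability of the treated cells was determined by trypan blue staining.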

The nature of data set [4]: Inhibition of TRK in human HepG2 cells after 48 hrs by ELISA. A digest of the protocol: (§1)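 HepG2 or MCF-7 cells, kept in DMEM with 10% heat-inactivated FCS and penicillin, seeded at 0.50×10⁶ per flask and treated 48 h at 37 °C, 5% CO₂ with compound in DMSO (2.5–40 μg/ml). Cells were homogenized in saline. TRK level was measured by double-antibody sandwich ELISA (OD 450 nm) against a standard curve, in triplicate. IC50 = 50% reduction of TRK relative to untreated cells.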
Background: In an ELISA, binding on a coated surface is turned into a signal by an enzyme label.

Data set [5] concerns Raji. The data set can be described thus: Inhibition of TPA-induced EBV early antigen activation infected in human Raji cells after 48 hrs by immunofluorescence method relative to control. To be noted: human gammaherpesvirus 4.
Data set [6] concerns Raji. Put plainly: Inhibition of TPA-induced EBV early antigen activation infected in human Raji cells assessed as antigen activity at 500 mol ratio/TPA after 48 hrs by immunofluorescence method relative to control. Conditions: human gammaherpesvirus 4. Details: scale not given: the % may be the effect or the level left.
Data set [7] in a line: Inhibition of TRK in human MCF7 cells after 48 hrs by ELISA. A digest of the protocol: as §1
Data set [8] relates to Raji. The data set can be described thus: Inhibition of TPA-induced EBV early antigen activation infected in human Raji cells assessed as antigen activity at 10 mol ratio/TPA after 48 hrs by immunofluorescence method relative to control. Conditions: human gammaherpesvirus 4. Details: scale not given: the % may be the effect or the level left.

SMILES strings stand for the structures.

The term IC50 denotes the concentration needed to halve the response being measured. On to `Oc1nc2ccccc2n2c(O)nnc12`, for which the Activity in the data set with Raji [1] amounted to 15.6%; in the data set on Raji [2], 79.1%; with Raji [6], 47.2%; with Raji [8] it was 100%. For the same compound, the viability at 48 h, 1000 mol ratio/TPA in data set [3] is 60%. Moreover, the IC50 came to 25 nM in data set [4] and 30 nM in data set [7]. Also, the inhibition result in the data set with Raji [5] is “Dose-dependent effect”.

Consider `CC1(C)CC[C@]2(C(=O)O)CC[C@]3(C)C(=CC[C@@H]4[C@@]5(C)CC[C@H](O)C(C)(C)[C@@H]5CC[C@]43C)[C@@H]2C1` [OLEANOLIC_ACID], for which the Activity in the data set on Raji [1] is 12.7%; in the data set with Raji [2], 80%; with Raji [6], 30%; in the data set on Raji [8], 100%. The viability at 48 h, 1000 mol ratio/TPA in data set [3] was found to be 70%.

As for `C=CCn1c(=O)c(N/N=C/c2ccc(N(C)C)cc2)nc2ccccc21`, the Activity was 10.1% with Raji [1], 73.2% in the data set with Raji [2], 41.6% with Raji [6] and 100% in the data set on Raji [8]. In addition, the viability at 48 h, 1000 mol ratio/TPA in data set [3] was 60%. The figures for the IC50 in data set [4] and in data set [7] were 2.65 nM and 2.9 nM, respectively. Further, the inhibition result with Raji [5] is “Dose-dependent effect”.

Regarding `O=c1[nH]c2ccccc2n2c(=O)c(O)nnc12`, the Activity with Raji [1] was determined as 14.2%; with Raji [2] it was 78.6%; in the data set with Raji [6], 47%; with Raji [8], 100%. Also, in data set [3], the viability at 48 h, 1000 mol ratio/TPA stood at 60%. Also, the IC50 in data set [4] came out at 20 nM; in data set [7], 27.8 nM. Also, in the data set on Raji [5], the inhibition result is “Dose-dependent effect”.

As to `NNc1nc2ccccc2[nH]c1=O`, the Activity in the data set on Raji [1] stood at 14.9%; in the data set with Raji [2], 78.1%; in the data set on Raji [6], 46.5%; in the data set on Raji [8] it was 100%. Further, in data set [3], the viability at 48 h, 1000 mol ratio/TPA was determined as 60%. The values for the IC50 in data set [4] and in data set [7] were 9 nM and 10.2 nM, respectively. For the same compound, the inhibition entry in the data set with Raji [5] is “Dose-dependent effect”.

As for `COc1cccc2c1C(=O)c1c(O)c3c(c(O)c1C2=O)C[C@@](O)(C(=O)CO)C[C@@H]3O[C@H]1C[C@H](N)[C@H](O)[C@H](C)O1` [DOXORUBICIN], the values for the IC50 in data set [4] and in data set [7] were 2.5 nM and 3.2 nM, respectively.

Take `CCOC(=O)Cn1c(=O)c(N/N=C/c2ccc(N(C)C)cc2)nc2ccccc21`: the Activity turned out to be 12.7% with Raji [1], 78.6% in the data set on Raji [2], 47.6% with Raji [6] and 100% with Raji [8]. In addition, in data set [3], the viability at 48 h, 1000 mol ratio/TPA is 60%. In addition, the IC50 was 4.5 nM in data set [4] and 4.85 nM in data set [7]. For the same compound, the inhibition entry with Raji [5] is “Dose-dependent effect”.

For the compound `C=CCn1c(=O)c(N/N=C/c2c(OC)cccc2OC)nc2ccccc21`, the Activity with Raji [1] came to 10.8%; in the data set with Raji [2], 73.5%; in the data set with Raji [6], 42%; in the data set with Raji [8], 100%. Further, in data set [3], the viability at 48 h, 1000 mol ratio/TPA came to 60%. Also, the IC50 stood at 3.5 nM in data set [4] and 4.15 nM in data set [7]. Besides, in the data set on Raji [5], the inhibition entry is “Dose-dependent effect”.

For the compound `CC(C)=NNc1nc2ccccc2[nH]c1=O`, the Activity with Raji [1] came to 13.2%; in the data set with Raji [2], 77%; in the data set on Raji [6], 45%; with Raji [8] it was 100%. In addition, the viability at 48 h, 1000 mol ratio/TPA in data set [3] turned out to be 60%. Also, the IC50 in data set [4] amounted to 15 nM; in data set [7], 17.2 nM. For the same compound, in the data set on Raji [5], the inhibition result was “Dose-dependent effect”.

As to `O=c1[nH]c2ccccc2nc1Cl`, the Activity was determined as 16.7% in the data set on Raji [1], 80.2% with Raji [2], 48.5% in the data set on Raji [6] and 100% in the data set with Raji [8]. The viability at 48 h, 1000 mol ratio/TPA in data set [3] was found to be 50%. In the data set with Raji [5], the inhibition result was “Dose-dependent effect”.

For the compound `O=C1CCC(=O)N(c2nc3ccccc3[nH]c2=O)N1`, the Activity with Raji [1] amounted to 16.7%; in the data set on Raji [2] it was 82.8%; with Raji [6], 47.7%; in the data set on Raji [8], 100%. Moreover, the viability at 48 h, 1000 mol ratio/TPA in data set [3] stood at 60%. Further, the inhibition result in the data set with Raji [5] is “Dose-dependent effect”.

For the compound `O=C1CN2C(=NN1)C(=O)Nc1ccccc12`, the Activity with Raji [1] is 13.6%; with Raji [2], 78%; in the data set on Raji [6], 46.3%; with Raji [8], 100%. The viability at 48 h, 1000 mol ratio/TPA in data set [3] was 60%. Moreover, the inhibition result with Raji [5] is “Dose-dependent effect”.

Turning to `O=C1CC(=O)N(c2nc3ccccc3[nH]c2=O)N1`, the Activity amounted to 17.5% in the data set on Raji [1], 83.9% in the data set on Raji [2], 48% in the data set on Raji [6] and 100% in the data set with Raji [8]. The viability at 48 h, 1000 mol ratio/TPA in data set [3] was found to be 60%. The inhibition entry in the data set with Raji [5] was “Dose-dependent effect”.

As for `O=C1Nc2ccccc2N2C(O)=CNN=C12`, the Activity with Raji [1] was 13.2%; in the data set on Raji [2], 77.6%; in the data set with Raji [6], 46%; in the data set with Raji [8], 100%. Moreover, in data set [3], the viability at 48 h, 1000 mol ratio/TPA was determined as 60%. Also, the inhibition result in the data set with Raji [5] is “Dose-dependent effect”.

Regarding `CN(C)c1ccc(/C=N/Nc2nc3ccccc3[nH]c2=O)cc1`, the Activity was determined as 13.9% with Raji [1], 71.7% in the data set on Raji [2], 42.2% in the data set with Raji [6] and 100% in the data set with Raji [8]. In addition, the viability at 48 h, 1000 mol ratio/TPA in data set [3] was 60%. The IC50 came to 9.8 nM in data set [4] and 11.8 nM in data set [7]. For the same compound, the inhibition entry with Raji [5] is “Dose-dependent effect”.

For the compound `CN1C(=S)NNC12Nc1ccccc1NC2=O` (stereo not given), the Activity turned out to be 18.7% with Raji [1], 84.6% with Raji [2], 48.3% in the data set with Raji [6] and 100% with Raji [8]. In data set [3], the viability at 48 h, 1000 mol ratio/TPA was 60%. Besides, the inhibition result with Raji [5] is “Dose-dependent effect”.

`Oc1nc2ccccc2n2cnnc12`: the Activity was 18.6% in the data set on Raji [1], 84.2% in the data set with Raji [2], 48.2% in the data set on Raji [6] and 100% in the data set on Raji [8]. Besides, the viability at 48 h, 1000 mol ratio/TPA in data set [3] stood at 60%. Further, the IC50 entry in data set [4] and in data set [7] was “Not Active” each time. For the same compound, in the data set with Raji [5], the inhibition result was “Dose-dependent effect”.

Consider `CCOC(=O)Cn1c(=O)c(N/N=C/c2c(OC)cccc2OC)nc2ccccc21`, for which the Activity with Raji [1] stood at 13.5%; in the data set on Raji [2], 75.6%; in the data set with Raji [6], 45.7%; in the data set on Raji [8], 100%. Besides, in data set [3], the viability at 48 h, 1000 mol ratio/TPA was 60%. The IC50 is 4.1 nM in data set [4] and 4.6 nM in data set [7]. For the same compound, in the data set with Raji [5], the inhibition result was “Dose-dependent effect”.

Regarding `Oc1nc2ccccc2nc1O`, the Activity in the data set on Raji [1] amounted to 14.2%; in the data set on Raji [2], 78.5%; in the data set with Raji [6] it was 46.8%; in the data set with Raji [8], 100%. Also, the viability at 48 h, 1000 mol ratio/TPA in data set [3] is 60%. The IC50 result in data set [4] and in data set [7] was “Not Active” throughout. Further, the inhibition result in the data set on Raji [5] was “Dose-dependent effect”.

For `COc1cccc(OC)c1/C=N/Nc1nc2ccccc2[nH]c1=O`, the Activity with Raji [1] was found to be 16.8%; in the data set with Raji [2], 81%; in the data set on Raji [6], 46.6%; with Raji [8] it was 100%. Further, the viability at 48 h, 1000 mol ratio/TPA in data set [3] turned out to be 60%. The figures for the IC50 in data set [4] and in data set [7] were 7.5 nM and 8.75 nM, respectively. Also, in the data set on Raji [5], the inhibition entry is “Dose-dependent effect”.

Regarding `N=c1c(O)nnc2c(=O)[nH]c3ccccc3n12`, the Activity was determined as 15% in the data set with Raji [1], 79% in the data set with Raji [2], 47.1% in the data set on Raji [6] and 100% in the data set on Raji [8]. Besides, the viability at 48 h, 1000 mol ratio/TPA in data set [3] stood at 60%. Moreover, the IC50 is 18 nM in data set [4] and 20.2 nM in data set [7]. Further, the inhibition result in the data set on Raji [5] is “Dose-dependent effect”.

`O=C(c1ccccc1)N1C(=S)NNC12Nc1ccccc1NC2=O` (stereo not given): the Activity in the data set with Raji [1] was 19.1%; in the data set on Raji [2], 85.2%; with Raji [6], 49.1%; in the data set with Raji [8], 100%. Also, in data set [3], the viability at 48 h, 1000 mol ratio/TPA turned out to be 60%. Also, the 50% inhibitory concentration (IC50) result in data set [4] and in data set [7] was “Not Active” throughout. In addition, the inhibition result with Raji [5] was “Dose-dependent effect”.
